Source: publication PMC3580853 (Bioorganic & medicinal chemistry letters, 2012)

What was measured:
[1] = format: physicochemical; details: reaction at 37°C, gel apparatus up to 55°C
How it was run: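 Stability inferred from a single-turnover incorporation time course using HIV-1 RT (250 nM) and D23/D36 primer/template (50 nM). The test triphosphate (150 μM) and a dTTP reference (100 μM) were run in parallel at 37°C and sampled at 0, 30 s, 5, 10, 30 and 60 min. Products were resolved on denaturing acrylamide gel (apparatus up to 55°C), comparing band mobility.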

HIV-1 = details: MT-2 cell culture

Row | Stability (in words) [1] | SMILES | Antiviral activity in cell culture (in words) (HIV-1)
1 | increased compound stability | Cc1cc(C#CCOCCOCCOCCOCCOCC#Cc2cn([C@H]3C=C[C@@H](COP(=O)(O)OP(=O)(O)OP(=O)(O)O)O3)c(=O)[nH]c2=O)cc(C)c1Oc1ccnc(Nc2ccc(C#N)cc2)n1 [d4TTP-4PEG-TMC] | 
2 |  | CC(C)=CCN1Cc2c(OCCOCCOCCOCCOC(=O)CCc3cn([C@H]4C=C[C@@H](CO)O4)c(=O)[nH]c3=O)ccc3[nH]c(=S)n(c23)C[C@@H]1C [Compound 16a] | most inhibitory
